# Test results taken from ChEMBL document CHEMBL2021842, “COMPARE analysis of the toxicity of an iminoquinone derivative of the imidazo[5,4-f]benzimidazoles with NAD(P)H:quinone oxidoreductase 1 (NQO1) activity and computational docking of quinones as NQO1 substrates” (Bioorg Med Chem, 2012).
# Columns and labels:
# [1] = test system: DU-145; assay: Cytotoxicity against human DU145 cells assessed as reduction in mean cell viability after 72 hrs by MTT assay; format: functional, cell-based; settings: DU-145, 72 h
# Procedure, shortened: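 DU-145 prostate cells in RPMI-1640 with 10% heat-inactivated FBS, penicillin–streptomycin and 2 mM L-glutamine. Seeded at 2000 cells/well and left 24 h to adhere. Compound added in ethanol (1% final) for 72 h at 37 °C, 5% CO₂, with ethanol-only controls. Formazan dissolved in DMSO and read at 550 nm (690 nm reference). IC₅₀ derived by nonlinear regression of viability versus vehicle.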
# [2] = test system: HeLa; assay: Cytotoxicity against human HeLa cells assessed as reduction in mean cell viability after 72 hrs by MTT assay; format: functional, cell-based
# Procedure, shortened: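 HeLa-CCL-2 cells in DMEM with 10% heat-inactivated FBS, 2 mM L-glutamine and nonessential amino acids. Plated at 1000 cells/well with 24 h adherence. Treated in ethanol (1% final) for 72 h at 37 °C under 5% CO₂, with ethanol controls. Absorbance of DMSO-dissolved formazan at 550 nm, 690 nm reference. IC₅₀ by nonlinear regression of percent viability.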
# [3] = Cytotoxicity against human GM00637 cells assessed as reduction in mean cell viability after 72 hrs by MTT assay; format: cell-based; settings: GM00637, 72 h
# Procedure, shortened: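 SV40-transformed normal skin fibroblasts (GM00637) in MEM Eagle–Earle BSS with 15% heat-inactivated FBS, 2 mM L-glutamine, 2× amino acids and vitamins. Seeded at 10,000 cells/well and left 24 h to adhere. Ethanol-delivered compound (1% final) for 72 h at 37 °C, 5% CO₂. MTT formazan in DMSO read at 550/690 nm. Viability relative to vehicle; IC₅₀ by nonlinear regression.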
# [4] = Solubility of the compound in organic solvent; format: physicochemical
# [5] = Aqueous solubility of the compound; format: physicochemical; settings: buffer
compound,measurement,setting,value
O=C1c2nc3n(c2C(=O)c2c1nc1n2CCCC1)CCCC3,IC50,[1],1.73 µM
same,IC50,[2],3.33 µM
same,IC50,[3],> 5 µM
O=C1c2nc3n(c2C(=O)c2nc4n(c21)CCC4)CCC3,solubility,[4],Insoluble
same,solubility,[5],Insoluble
